# Reference: ChEMBL document CHEMBL1177683, “Synthesis and pharmacological evaluation of pyrazine N-acylhydrazone derivatives designed as novel analgesic and anti-inflammatory drug candidates” (2010)
# The source made the active and inactive calls. The rule behind the calls is not given here.
# What was measured:
# Mus musculus [1] = experiment: Analgesic activity in Swiss mouse assessed as increase in latency of paw licking at 100 umol/kg, po after 60 mins measured for 60 seconds by hot plate test (reference value: 4.9 +/- 0.5 seconds); assay type: functional
# Mus musculus [2] = experiment: Analgesic activity in Swiss mouse assessed as increase in latency of paw licking at 100 umol/kg, po after 120 mins measured for 60 seconds by hot plate test (reference value: 5.6 +/- 0.5 seconds); assay type: functional
# Mus musculus [3] = experiment: Antinociceptive activity in Swiss mouse assessed as inhibition of acetic acid-induced abdominal constrictions at 100 umol/kg, po administered 40 mins before acetic acid challenge measured for 25 mins relative to control; assay type: functional; conditions: Abdomen
# In short: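 Mice were dosed at 100 µmol/kg po in arabic gum (10 mL/kg), 40 min before 0.6% v/v acetic acid ip (0.1 mL/10 g). Writhes (abdominal contraction, pelvic rotation, hind-limb extension) were counted for 20 min starting 5 min post-injection. Results are expressed as % inhibition versus vehicle controls. Groups of 6 (control 10), ANOVA/Dunnett.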
# Mus musculus [4] = experiment: Analgesic activity in Swiss mouse assessed as increase in latency of paw licking at 100 umol/kg, po after 90 mins measured for 60 seconds by hot plate test (reference value: 5.9 +/- 0.8 seconds); assay type: functional
# Mus musculus [5] = experiment: Analgesic activity against formalin-induced acute pain in Swiss mouse assessed inhibition of nociception at 100 umol/kg, po administered 40 mins before formalin challenge measured for 15 to 30 mins relative to control; assay type: functional
# In short: (§1)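 Mice, 6 per group, received 20 µL of 2.5% formalin (0.92% formaldehyde in saline) into the ventral surface of the right hind paw. Dosing was 100 µmol/kg po in arabic gum vehicle (10 mL/kg), 40 min beforehand. Time spent licking the injected paw was recorded over 0–5 min (neurogenic phase) and 15–30 min (inflammatory phase). Data are mean ± S.E.M., ANOVA/Dunnett versus vehicle.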
# Mus musculus [6] = experiment: Analgesic activity in Swiss mouse assessed as increase in latency of paw licking at 100 umol/kg, po after 150 mins measured for 60 seconds by hot plate test (reference value: 5.1 +/- 0.4 seconds); assay type: functional
# Mus musculus [7] = experiment: Antiedematogenic activity in Swiss mouse assessed as inhibition of capsaicin-induced ear edema at 100 umol/kg, po administered 40 mins before capsaicin challenge measured after 30 mins relative to control
# Mus musculus [8] = experiment: Antiedematogenic activity in Swiss mouse assessed as decrease of capsaicin-induced ear edema weight at 100 umol/kg, po administered 40 mins before capsaicin challenge measured after 30 mins relative to control; design: scale not given: the % may be the effect or the level left
# Mus musculus [9] = experiment: Analgesic activity against formalin-induced acute pain in Swiss mouse assessed as decrease of time spent in paw licking at 100 umol/kg, po administered 40 mins before formalin challenge measured for 15 to 30 mins; assay type: functional, organism-based; in short: as §1
Compound,Time (Mus musculus [1]),Time (Mus musculus [2]),inhibition in vivo at 100 µmol/kg (Mus musculus [3]),Time (Mus musculus [4]),inhibition in vivo at 100 µmol/kg (Mus musculus [5]),Time (Mus musculus [6]),inhibition in vivo at 100 µmol/kg (Mus musculus [7]),Activity (Mus musculus [8]),Activity (Mus musculus [9])
CC(C)(C)c1cc(/C=N/NC(=O)c2cnccn2)cc(C(C)(C)C)c1O,2.7 s,3.4 s,71.6%,3.4 s,26.8%,5.4 s,32.3%,39.5%,
COc1ccc2c(c1)c(CC(=O)O)c(C)n2C(=O)c1ccc(Cl)cc1 [INDOMETHACIN],,,73.1%,,39%,,49.3%,29.7%,
COc1ccc(/C=N/NC(=O)c2cnccn2)cc1O,2 s,1.9 s,64.8%,4 s,14.7%,4.7 s,27%,42.8%,
CC(C)c1ccc(/C=N/NC(=O)c2cnccn2)cc1,3.3 s,5.2 s,67.6%,4.7 s,66.5%,4.6 s,46.6%,31.2%,Active
O=C(N/N=C/c1ccc(C(F)(F)F)cc1)c1cnccn1,3.1 s,2.4 s,54.5%,3.9 s,27.7%,4 s,48.3%,30.2%,
O=C(N/N=C/c1ccncc1)c1cnccn1,3.5 s,5.4 s,40.4%,3.2 s,58.4%,4.5 s,32.3%,45.7%,Active
COc1cc(/C=N/NC(=O)c2cnccn2)ccc1O,2.6 s,3.4 s,47%,3.2 s,31.8%,4.4 s,63.5%,21.3%,
O=C(N/N=C/c1ccccn1)c1cnccn1,2.4 s,4.5 s,75.5%,4.4 s,56.4%,3 s,44.9%,32.2%,Active
COc1ccc(/C=N/NC(=O)c2cnccn2)cc1OC,4.8 s,6.3 s,73.6%,4.2 s,29.1%,3.8 s,49.6%,29.5%,
O=C(N/N=C/c1ccc(F)cc1)c1cnccn1,4.6 s,4.8 s,74.5%,5.4 s,72.3%,3.1 s,33.1%,39.1%,Active
O=C(N/N=C/c1ccc(O)cc1)c1cnccn1,3.1 s,5.3 s,61.4%,3.4 s,16.7%,4 s,42.3%,33.7%,
O=C(N/N=C/c1ccc2c(c1)OCO2)c1cnccn1,2.4 s,4.4 s,78.2%,3 s,46.7%,3.2 s,44.7%,32.3%,Active
O=C(N/N=C/c1ccc(-c2ccccc2)cc1)c1cnccn1,2.7 s,4 s,57.3%,3.5 s,46.9%,4.5 s,47.7%,32.9%,Active
CC(C)c1ccc(/C=N/NC(=O)c2nc3ccccc3nc2-c2ccccc2)cc1,4.6 s,5.4 s,77.3%,5 s,66.5%,4.3 s,47.5%,30.7%,
O=C(N/N=C/c1cc(=O)c2ccccc2o1)c1cnccn1,2.5 s,6.2 s,86.3%,3.5 s,52.7%,4.2 s,55.3%,26.1%,Active
O=C(N/N=C/c1ccccc1)c1cnccn1,4.4 s,4 s,42.4%,4.2 s,60.8%,5.2 s,30.5%,40.6%,Active
Cc1ccc(-c2cc(C(F)(F)F)nn2-c2ccc(S(N)(=O)=O)cc2)cc1 [CELECOXIB],5.5 s,4.4 s,56.9%,5.7 s,68.4%,3.8 s,56.4%,25.5%,
O=C(N/N=C/c1ccc([N+](=O)[O-])cc1)c1cnccn1,3.1 s,4.9 s,40.4%,5.4 s,44.4%,4.9 s,41.9%,34%,Active
O=C(N/N=C/c1c2ccccc2cc2ccccc12)c1cnccn1,3.7 s,5.6 s,33.6%,6.2 s,45.8%,6.6 s,54.7%,26.5%,
O=C(N/N=C/c1ccc2ccccc2c1)c1cnccn1,2.8 s,4.4 s,68.4%,3.5 s,68%,4.5 s,35.4%,37.8%,
